For series [1], the system named is Enterovirus. Put plainly: Antiviral activity against Rhinovirus 71903 infected in human RD cells after 72 hrs by crystal violet-staining based assay. Format: functional, organism-based. Conditions: Enterovirus, 71903, RD. The gist of the method:
(§1)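 Cells seeded at 2 × 10^4/well in E10 (DMEM, 10% FBS), 16–24 h at 37 °C/5% CO2, washed with DPBS, then infected at nine-fold TCID50 with or without serial compound concentrations. Influenza is run in MDCK and enterovirus/rhinovirus in RD. Incubated 72 h, fixed in 4% paraformaldehyde, stained with 0.1% crystal violet, and read for cell density. EC50 = 50% CPE inhibition by Reed–Muench; mean ± S.D. of at least three runs.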

Series [2] concerns Influenza A virus. The experiment in a line: Antiviral activity against Influenza A virus (A/WSN/33) infected in MDCK cells assessed as reduction in virus-induced cytopathic effect after 72 hrs by crystal violet-staining based assay. Conditions: A/WSN/1933(H1N1). Type of series: functional, organism-based. The gist of the method:
as §1

Series [3] is described as follows: Selectivity ratio of CC50 for MDCK cells to EC50 for Influenza A virus A/TW/00642/14. Type of series: toxicity. Conditions: dog, read-out: Ratio CC50/EC50. The gist of the method: (§2)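 MDCK cells (2 × 10^4/well, E10, 16–24 h) infected at nine-fold TCID50 with compound for 72 h, 37 °C, 5% CO2. Cells were fixed in 4% paraformaldehyde and stained with crystal violet; EC50 is from Reed–Muench. For CC50, cells had compound alone for 72 h, then MTT 3 h, DMSO, A570, Reed–Muench. SI = CC50/EC50; three independent experiments.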

Series [4] is described as follows: Selectivity ratio of CC50 for MDCK cells to EC50 for Influenza A virus A/TW/03384/13. Format: toxicity. Conditions: dog, read-out: Ratio CC50/EC50. The gist of the method: as §2
Series [5] relates to Influenza A virus. Put plainly: Antiviral activity against Influenza A virus (A/WSN/33) infected in MDCK cells at 10 uM added at 3 hrs to 9 hrs post infection and measured after 9 hrs by plaque assay. Type of series: functional, organism-based. Conditions: A/WSN/1933(H1N1). Summed up:
(§3)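 MDCK monolayers exposed to compound (1 or 10 μM) over windows of −3, −1, 0, 3 or 6 to 9 h pi. A/WSN/33 adsorbed at MOI 0.1 from −1 to 0 h, then removed with a PBS wash. Supernatant taken at 9 h pi and titred by plaque assay, normalised to virus-only (100%). Average of three independent experiments.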

Series [6] relates to Influenza A virus. The experiment in a line: Antiviral activity against Influenza A virus (A/WSN/33) infected in MDCK cells at 10 uM added at -1 hrs to 9 hrs post infection and measured after 9 hrs by plaque assay. Format: functional, organism-based. Conditions: A/WSN/1933(H1N1). The gist of the method: as §3
Series [7] concerns enterovirus D68. The experiment in a line: Antiviral activity against Enterovirus D68 TW/2795/2014 clade B3 infected in human RD cells after 72 hrs by crystal violet-staining based assay. Conditions: Enterovirus D, TW/2795/2014 clade B3, RD. Format: functional, organism-based. Summed up:
as §1

The test system of series [8] is Influenza A virus. The experiment in a line: Antiviral activity against Influenza A virus A/TW/3446/02 (H3N2) infected in MDCK cells after 72 hrs by crystal violet-staining based assay. Type of series: functional, organism-based. The gist of the method: as §1
Series [9] in a line: Selectivity ratio of CC50 for MDCK cells to EC50 for pandemic Influenza A virus A/TW/90206/09 (H1N1) SO4. Format: toxicity. Conditions: dog, read-out: Ratio CC50/EC50. Summed up:
as §2

For series [10], the system named is Influenza A virus. The experiment in a line: Inhibition of viral protein sub-cellular distribution in Influenza A virus (A/WSN/33) infected in MDCK cells assessed as reduction in NS2 protein distribution to cytoplasm at 10 uM measured after 9 hrs post infection by IF-staining based microscopy. Conditions: A/WSN/1933(H1N1). Format: functional, organism-based. Summed up:
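MDCK cells grown on coverslips (2 × 10^5/well, 16 h), infected at MOI 0.1 for 1 h, washed, then kept in E0 with test compound (1 or 10 μM) or LMB 10 nM; DMSO 0.05% as mock. Fixed at 9 h pi in 4% paraformaldehyde and immunostained for M1, NP, NS2 or PA (1:50), with Hoechst nuclear stain. Viewed by confocal microscopy at 63×. NP nuclear/cytoplasmic intensity ratio quantified; three independent experiments.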

Series [11] has as its system MDCK. Put plainly: Cytotoxicity against MDCK cells at 10 uM after 12 to 36 hrs by microscopic analysis. Conditions: dog. Type of series: cell-based, Canis lupus familiaris. The gist of the method: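 MDCK cells (2 × 10^5/well) grown 16–24 h, infected with A/WSN/33 at MOI 0.5 for 1 h, rinsed twice with DPBS, then kept in serum-free E0 with 10 μM compound at 37 °C. Cell morphology checked by light microscopy at 12 and 36 h pi. Drug-only and virus-only arms included; three repetitions.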

Series [12] deals with Enterovirus A71. Put plainly: Antiviral activity against Enterovirus A71 TW/2231/1998 infected in human RD cells after 72 hrs by crystal violet-staining based assay. Format: functional, organism-based. Conditions: Enterovirus A, TW/2231/1998, RD. The gist of the method: as §1
A short description of series [13]: Cytotoxicity against human RD cells assessed as cell death after 72 hrs by MTT assay. Type of series: cell-based. The gist of the method: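 MDCK or RD cells at 2 × 10^4/well in E10, overnight at 37 °C/5% CO2, DPBS wash, then exposed to graded compound concentrations for 72 h. MTT added for 3 h, formazan dissolved in DMSO, absorbance read at 570 nm. CC50 (50% cell death) by Reed–Muench.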
On the technique in general: Tetrazolium dyes change colour on reduction, which living cells bring about.

Series [14] in a line: Selectivity ratio of CC50 for human RD cells to EC50 for Enterovirus A71 TW/2231/1998. Type of series: toxicity. Conditions: read-out: Ratio CC50/EC50. Summed up: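 RD cells (2 × 10^4/well, DMEM 10% FBS, 16–24 h) infected with enterovirus at nine-fold TCID50 with compound, 72 h, 37 °C, 5% CO2. Cells were fixed in 4% paraformaldehyde, stained with 0.1% crystal violet, and EC50 taken by Reed–Muench. CC50 came from 72 h exposure of uninfected RD cells, MTT 3 h, A570, Reed–Muench. SI = CC50/EC50; three independent experiments.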

Series [15] concerns Influenza A virus. The experiment in a line: Inhibition of viral protein synthesis in Influenza A virus (A/WSN/33) infected in MDCK cells assessed as effect on NS2 protein level at 10 uM measured up to 9 hrs post infection by Western blot analysis. Format: functional, organism-based. Conditions: A/WSN/1933(H1N1). The gist of the method: (§4)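 MDCK cells (5 × 10^5/well) infected with A/WSN/33 at MOI 0.1, washed twice, then held in E0 with or without 10 μM compound. Lysed in Triton X-100/deoxycholate buffer, equal protein separated by SDS-PAGE, and immunoblotted for viral proteins with GAPDH as loading control. Time-course harvests up to 9 h pi.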
A general note: A western blot detects proteins with antibodies after separation by electrophoresis.

Series [16] deals with Influenza A virus. Put plainly: Antiviral activity against pandemic Influenza A virus A/TW/2235/09 (H1N1) SO4 infected in MDCK cells after 72 hrs by crystal violet-staining based assay. Type of series: functional, organism-based. Conditions: A/TW/2235/09 (H1N1) SO4, MDCK. The gist of the method: as §1
Series [17] can be described thus: Selectivity ratio of CC50 for MDCK cells to EC50 for Influenza A virus (A/WSN/33). Conditions: dog, read-out: Ratio CC50/EC50. Format: toxicity. The gist of the method:
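SI is calculated as CC50 (MDCK, 72 h MTT) divided by EC50 (72 h crystal-violet CPE assay in MDCK).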

The test system of series [18] is Enterovirus. The experiment in a line: Antiviral activity against Rhinovirus 71803 infected in human RD cells after 72 hrs by crystal violet-staining based assay. Type of series: functional, organism-based. Conditions: Enterovirus, 71803, RD. The gist of the method:
as §1

Series [19] has as its system Influenza A virus. Put plainly: Inhibition of viral protein synthesis in Influenza A virus (A/WSN/33) infected in MDCK cells assessed as effect on PA protein level at 10 uM measured up to 9 hrs post infection by Western blot analysis. Format: functional, organism-based. Conditions: A/WSN/1933(H1N1). Summed up: as §4

The values that follow come from ChEMBL document CHEMBL4316597, “Design, Synthesis, and Biological Evaluation of Itaconic Acid Derivatives as Potential Anti-Influenza Agents” (J Med Chem, 2019).

Active and inactive are the calls of the source. No cut-off for these calls is given here. A value given as a limit tells only on which side of the number the result lay.

In the case of `C=C(CC(=O)Nc1ccc(F)cc1F)C(=O)Nc1ccc(F)cc1F`, the EC50 is more than 50 µM in series [1]; 2.84 µM in series [2]; more than 50 µM in [7]; 4.6 µM in [8]; 4.5 µM in [12]; 2.36 µM in series [16]. The EC50 in [18] was more than 50 µM. For the same molecule, the selectivity ratio came out at 25 in [3]; 23 in [4]; 28 in series [9]; 16 in [14]; 29.8 in series [17]. In addition, the result in series [5] and in [6] was Active. In addition, the inhibition result in series [10], in [15] and in series [19] was “inactive” each time. The Activity result in series [11] is listed as “Non-Toxic”. For the same molecule, the CC50 at 72 h in series [13] worked out at 74.6 µM.

What is called EC50 is the concentration that produces a half-maximal response. By CC50 is commonly meant the concentration giving 50% cytotoxicity.
